mABHD4 FP: ABHD4 inhibitors, primary screen, biochemical, fluorescence polarization, mouse | purified mABHD4, FP-Rh probe fluorescence polarization | inhibition, % at 8.92 µM | actives 0.54% (n = 370,000) | AID 720543, 2013;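 active = inhibition exceeding the mean over every tested compound plus 3 SD, cut at about 30% in these data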;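 note: 0% = plate median of compound wells and 100% = S159A mutant with DMSO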
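assay system = mABHD4 protein | compound dosing = single nominal dose of 8.92 µM, 0.89% DMSO final | read-out basis = percent inhibition of probe binding, normalized to plate controls | schedule = Enzyme–compound pre-incubation 45 min, then probe 60 min, both 25 °C | detection = fluorescence polarization, excitation 525 nm, emission 598 nm, BODIPY TMR filters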
TCR CD3 inh: inhibitors of human TCR-CD3 interaction, primary screen, biochemical, fluorescence, TAMRA-labeled TCR probe. inhibition, % at 9.4 µM. actives 0.37% (n = 360,000). T-cell receptor (TCR); in the data active = inhibition above about 19%;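 note: recombinant mutant TCR 2C K166C tagged with TAMRA read by polarization; 0% = receptor in buffer alone and 100% = receptor with positive control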
SIAE inh: human SIAE inhibitors, primary screen, biochemical, fluorescence polarization, FP-Rh probe, 1536-well HTS. SIAE FP-Rh probe binding. actives 0.69% (n = 370,000). inhibition, % at 9.66 µM. AID 1053197, 2014. Sialate O-acetylesterase (Homo sapiens), Q9HAT2;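 active = inhibition above a cutoff: mean of compounds within the control limits plus 3 SD of those, cut at about 17% in these data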;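 note: 0% = plate median of compound wells and 100% = probe without SIAE protein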
HTRA1 inhibitor: HTRA1 serine protease inhibitors, primary screen, biochemical, fluorescence polarization, HTS. recombinant HTRA1, FP-rhodamine activity-based probe. inhibition, % at 5.96 µM. actives 0.5% (n = 340,000); in the data active = inhibition above about 36%;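 note: 0% = enzyme with DMSO and 100% = wells lacking enzyme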
DDE Tn6 FP inh: inhibitors of Tn6 peptide binding to fibrin DD(E), primary screen, biochemical, fluorescence polarization, human fibrin, Tn6 probe. AID 720509, 2013. Fibrinogen beta chain (Homo sapiens), P02675. inhibition, % at 8.3 µM. Fibrin DD(E) TRITC-Tn6 fluorescence polarization displacement. actives 0.21% (n = 370,000);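 active = inhibition above a per-campaign cutoff: mean of compounds within control limits plus 3 SD, cut at about 15% in these data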;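 note: 0% = median of all compound wells on the plate and 100% = blocking peptide control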
Target sequence (P02675 whole entry, looked up): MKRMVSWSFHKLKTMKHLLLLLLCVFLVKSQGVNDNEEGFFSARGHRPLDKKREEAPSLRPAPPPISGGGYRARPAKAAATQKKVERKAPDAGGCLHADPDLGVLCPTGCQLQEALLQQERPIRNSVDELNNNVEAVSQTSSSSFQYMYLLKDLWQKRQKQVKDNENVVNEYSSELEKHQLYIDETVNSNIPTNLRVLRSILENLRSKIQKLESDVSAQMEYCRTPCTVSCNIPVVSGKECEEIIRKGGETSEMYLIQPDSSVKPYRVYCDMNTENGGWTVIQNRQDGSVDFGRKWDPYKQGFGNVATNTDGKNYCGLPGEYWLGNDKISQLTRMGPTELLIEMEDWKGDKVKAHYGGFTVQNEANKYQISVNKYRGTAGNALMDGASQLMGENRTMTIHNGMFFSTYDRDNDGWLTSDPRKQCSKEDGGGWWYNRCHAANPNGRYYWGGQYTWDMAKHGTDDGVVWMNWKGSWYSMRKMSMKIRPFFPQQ
Tn7 DDE FP: inhibitors of Tn7 peptide binding to fibrin DD(E), primary screen, biochemical, fluorescence polarization, human fibrin, Tn7 probe. FP displacement of FITC-Tn7 peptide from fibrin DD(E); 0% = median of compound wells per plate. Fibrinogen beta chain (Homo sapiens), P02675. inhibition, % at 8.3 µM. actives 0.13% (n = 370,000);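 active = inhibition above the mean of compounds falling within the control limits plus 3 SD of them, cut at about 14% in these data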;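 note: 0% = plate median of compound wells and 100% = 10 µM Aha-Tn7 peptide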
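Assay system: human fibrin DD(E) protein / Input: 2 µM fibrin DD(E) / Benchmarks: high control of 10 µM Aha-Tn7 peptide / Measured by: fluorescence polarization of the labelled Tn7 tracer / Medium: Tris buffer with calcium and detergent, pH 7.8 / Timing: 10 min compound pre-incubation, 3 h probe incubation at room temperature / Repeats: one replicate per compound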
HTRA1 conf: HTRA1 protease inhibitors, retest, confirmation, biochemical, fluorescence polarization; shares compounds with HTRA1 inhibitor; recombinant HTRA1, FP-rhodamine activity-based probe; inhibition, % at 5.96 µM; actives 66% (n = 1,600); AID 540248, 2011;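 active = mean inhibition over three repeats above a set limit taken from the earlier primary screen, cut at about 37% in these data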;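 note: 0% = HTRA1 with DMSO and 100% = wells lacking HTRA1; inhibitors block probe binding so polarization drops and inhibition rises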
* = called active by the depositor; / = no result given; + = active, no number. Shown are actives, neighbours in structure and some others; about 1.8% of the full set was active somewhere.

SMILES	mABHD4 FP	TCR CD3 inh	SIAE inh	HTRA1 inhibitor	DDE Tn6 FP inh	Tn7 DDE FP	HTRA1 conf
COc1ccc2c(c1)c(C(=O)N/N=C/c1ccc(O)c(O)c1)c(C)n2C	16	5	-3	43*	-10	0	64*
O=C(Oc1ccc(Cl)c2cccnc12)c1cccnc1	2	0	8	71*	2	0	82*
C[C@@H]1OC(C2CCCCC2)N(C)[C@H]2C[C@H]3c4[nH]c5cccc(-c6cccc(F)c6)c5c4CCN3C(=O)[C@@H]12 (stereo partly drawn)	5	/	-2	/	3	-2	/
O=C(Nc1ccc2nc(-c3ccco3)c(-c3ccco3)nc2c1)N1CCN(c2ccccn2)CC1	30*	34*	22*	43*	-8	-2	-21
CC(=O)Nc1ccc(C=NNc2ccc([N+](=O)[O-])cc2S(=O)(=O)Nc2ccccc2C(=O)O)cc1	-14	2	-9	-45	8	-2	/
O=C(CCl)Nc1ccc(C(=O)NCC2COc3ccccc3O2)cc1 (stereo not drawn)	1	/	0	/	-1	3	/
CC1=NN(c2ccc(C(=O)O)cc2)C(=O)/C1=C\c1ccc(OC(=O)c2cccs2)cc1	12	-3	-5	39*	-2	8	7
CCOC(=O)c1c(-c2ccccc2)csc1NC(=O)CCN1C(=O)c2ccccc2C1=O	0	3	4	-3	6	-2	/
CCc1ccc(C(=O)/C=C2\Sc3ccccc3NC2=O)cc1	-9	10	6	59*	-5	-2	93*
O=C(OCC(=O)N1CCN(C(=O)COC(=O)c2ccccc2NCCO)CC1)c1ccccc1NCCO	3	-3	6	-1	-3	2	/
COc1cc(CNc2ccc(N3CCCC3)cc2)ccc1OCc1ccccc1F	/	/	/	40*	/	/	18
C=CCn1c(C)cc(-c2csc(NC)n2)c1C	17	-9	6	42*	7	4	28
Cc1ccccc1C(=O)OCC(=O)Nc1cccc(S(=O)(=O)N2CCCCC2)c1	-20	-9	-19	-24	-4	-4	/
CCOc1cc(N2CCOCC2)c(OCC)cc1NC(=O)c1nn(CC)c(=O)c2ccccc12	4	-3	1	41*	-6	0	45*
CN[C@H]1C[C@H]2c3[nH]c4c(-c5cccc(C)c5)cccc4c3CCN2C[C@H]1[C@H](C)O	13	/	-4	/	-1	1	/
C/C(=N\NC(=O)c1c(C)nc2ccccn12)c1ccccc1F	4	-1	-4	7	8	5	/
Cc1csc(N/N=C/c2ccccn2)n1	15	0	-8	8	-7	-2	/
O=S1(=O)c2ccc(Br)cc2OC[C@H](c2ccccc2)N1Cc1ccccc1	4	6	2	/	0	1	/
CCCOc1ccc(N)cc1N	22	5	15	56*	-7	2	13
CC(=O)Nc1cccc(C(=O)NNC(=O)c2ccc(NS(=O)(=O)c3cccs3)cc2)c1	1	1	2	4	0	-5	/
Cc1ccc(-n2c(SCC(N)=O)nnc2-c2cccnc2)c(C)c1	5	9	4	5	9	-1	/
COc1ccccc1NC(=O)c1sc2nc(-c3ccco3)ccc2c1N	/	/	/	-4	/	/	/
Cc1ccc2c(c1)C1C=CCC1C(C(=O)NCCCN1CCOCC1)N2 (stereo not drawn)	9	0	8	13	-2	9	/
CCCC#C/C(CCC)=C1\c2ccccc2C(=O)N1c1ccccc1	1	7	1	/	-4	-1	/
COC(=O)[C@]12C[C@H](CC(=O)N3CCOCC3)C(=O)N(CCc3ccc(OC)c(OC)c3)C1=C[C@H](C1CCCC1)O[C@@H]2C	5	/	3	/	-1	0	/
SMILES	mABHD4 FP	TCR CD3 inh	SIAE inh	HTRA1 inhibitor	DDE Tn6 FP inh	Tn7 DDE FP	HTRA1 conf
Cc1ccc(Cn2c(=N)c(C(=O)NCc3ccco3)cc3c(=O)n4ccccc4nc32)cc1	12	8	-3	42*	-1	0	-36
Cc1n[nH]c(=O)c2c(NC(=O)CSc3nc4ccccc4c(=O)n3CCCO)oc(C)c12	-6	-6	4	38*	2	9	-2
O=C(Nc1nc2ccccc2s1)c1cc(-c2ccco2)nc2ccccc12	-9	4	-10	-42	-1	-2	/
CCC(=O)NC(C)c1cc(Cl)c2cccnc2c1O (stereo not drawn)	-1	4	8	48*	1	-4	82*
COCCN=c1scc(-c2cccs2)n1/N=C/c1ccc(O)c(O)c1O	55*	5	-3	79*	-2	-5	67*
Cc1cccc(-c2n[nH]c(=S)n2/N=C/C=C/c2ccco2)c1	22	14	5	33	-9	3	/
Oc1ccc(N=Cc2ccc(-c3cccs3)s2)cc1	86*	43*	45*	62*	19*	-5	-27
O=C(OCCc1ccccc1)c1cc(O)c(O)c(O)c1	17	17	-13	56*	-3	-5	87*
COC(=O)C(Cc1c[nH]c2ccccc12)NC(C)=O (stereo not drawn)	12	7	2	7	9	-4	/
Nc1cc(N)c(OCC(F)(F)F)cc1OCC(F)(F)F	/	/	/	48*	/	/	34
COC(=O)/C=C/c1ccc2c(c1)OCO2	-1	5	-5	1	-6	2	/
CC1=CC2C3C(=O)N(c4ccccc4)C(=O)C3C1C(=O)C2(O)C(C)C (stereo not drawn)	5	-6	0	/	-1	4	/
O=C(N[C@H](Cc1ccccc1)C(=O)N1CCN(C(=O)N2CCOCC2)CC1)[C@H]1O[C@@H](n2ccc(=O)[nH]c2=O)[C@H](O)[C@@H]1O	3	4	-6	/	-1	-4	/
COc1ccc2[nH]c(O)c(N=NC(=O)c3ccc(NS(=O)(=O)c4cccs4)cc3)c2c1	29	3	17	45*	2	0	34
CC(C)(C)c1ccc(O)c(N=Cc2cc(Br)ccc2O)c1	18	9	8	41*	6	-5	42*
